Data taken from ChEMBL document CHEMBL1123929, “Investigation of peripheral cholecystokinin receptor heterogeneity by cyclic and related linear analogues of CCK26-33: synthesis and biological properties” (J Med Chem, 1987).
Non-standard residues stand in square brackets, D forms with d. Residues, ends and D or L forms follow the SMILES beside them. *: point of attachment. sY = N[C@@H](Cc1ccc(OS(=O)(=O)O)cc1)C(=O)O; Nle = CCCC[C@H](N)C(=O)O; Boc = CC(C)(C)OC(=O)*

Columns and labels:
[1] = molecular target: T1, Cholecystokinin receptor (Mus musculus, UniProt O08786+P56481); assay: Binding affinity measured by inhibiting [3H]Boc[Nle28,31]CCK27-33 specific binding to Cholecystokinin receptor in mouse brain membranes at a KD concentration of 0.19 nM; assay type: cell membranes, Membrane
T1 sequence (O08786 whole entry): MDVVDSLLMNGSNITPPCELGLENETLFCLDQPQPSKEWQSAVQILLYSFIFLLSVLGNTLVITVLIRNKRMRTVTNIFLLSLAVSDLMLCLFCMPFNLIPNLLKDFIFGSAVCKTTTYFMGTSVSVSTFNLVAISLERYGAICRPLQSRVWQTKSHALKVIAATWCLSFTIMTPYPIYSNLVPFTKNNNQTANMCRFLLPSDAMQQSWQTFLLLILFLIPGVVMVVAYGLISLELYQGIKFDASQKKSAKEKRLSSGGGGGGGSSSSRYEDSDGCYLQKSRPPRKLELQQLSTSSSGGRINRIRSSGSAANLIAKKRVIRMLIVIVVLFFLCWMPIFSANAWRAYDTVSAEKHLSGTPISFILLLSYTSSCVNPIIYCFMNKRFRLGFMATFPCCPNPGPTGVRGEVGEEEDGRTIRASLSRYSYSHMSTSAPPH
T1 sequence (P56481 whole entry): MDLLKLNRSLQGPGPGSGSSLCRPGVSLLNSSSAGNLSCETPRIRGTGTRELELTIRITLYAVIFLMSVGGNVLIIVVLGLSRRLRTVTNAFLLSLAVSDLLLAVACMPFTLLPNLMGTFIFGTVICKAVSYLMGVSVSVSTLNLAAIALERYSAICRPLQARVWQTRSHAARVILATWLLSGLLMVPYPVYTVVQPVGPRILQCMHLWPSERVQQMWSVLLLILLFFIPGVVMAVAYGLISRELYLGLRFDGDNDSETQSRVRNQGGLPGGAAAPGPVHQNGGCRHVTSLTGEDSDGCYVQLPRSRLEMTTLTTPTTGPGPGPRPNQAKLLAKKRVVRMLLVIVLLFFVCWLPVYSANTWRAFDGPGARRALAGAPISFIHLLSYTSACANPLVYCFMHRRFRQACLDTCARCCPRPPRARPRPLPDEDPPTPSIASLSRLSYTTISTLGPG

[2] = organism: Rattus norvegicus; assay: Evaluated for agonist activity measured as amylase secretion by rat pancreas; assay type: functional
Procedure, shortened: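 Rat pancreas fragments stimulated with peptide (Na salt form). Amylase released into the medium was measured with Phadebas reagent by the Ceska method. EC50 was taken from concentration–response curves. Results are means of three separate experiments, each value in triplicate.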

[3] = molecular target: T2, Cholecystokinin receptor type A (Rattus norvegicus, UniProt P30551); assay: Evaluated for binding affinity measured by inhibiting [3H]Boc[Nle28,31]CCK27-33 specific binding to Cholecystokinin receptor in rat pancreas membranes at a KD concentration of 4.4 nM; assay type: cell membranes, Membrane
T2 sequence (P30551 whole entry): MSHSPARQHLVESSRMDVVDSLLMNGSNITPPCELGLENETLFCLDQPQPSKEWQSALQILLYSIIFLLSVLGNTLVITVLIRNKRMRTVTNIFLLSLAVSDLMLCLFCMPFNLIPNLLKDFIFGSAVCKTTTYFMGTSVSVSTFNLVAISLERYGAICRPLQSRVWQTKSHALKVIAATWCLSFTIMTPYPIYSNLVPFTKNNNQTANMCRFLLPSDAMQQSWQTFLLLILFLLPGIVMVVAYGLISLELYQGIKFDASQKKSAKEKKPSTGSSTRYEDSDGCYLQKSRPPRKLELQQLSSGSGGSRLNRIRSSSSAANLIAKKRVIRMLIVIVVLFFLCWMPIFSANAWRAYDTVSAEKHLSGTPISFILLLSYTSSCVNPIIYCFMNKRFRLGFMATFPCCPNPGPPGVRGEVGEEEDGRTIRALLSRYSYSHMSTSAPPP

[4] = organism: Cavia porcellus; assay: Evaluated for contractile activities of guinea pig ileum for antagonistic activity (contraction induced by 3, 10e -9M of CCK-8); assay type: functional
Procedure, shortened: (§1)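 Isolated guinea pig ileum contraction by the Hutchinson and Dockray method, with atropine present (1.5 mg/L). Agonism was tested by direct contraction. Antagonism was tested against contraction evoked by 3 × 10⁻⁹ M CCK8. Peptides were used as Na salts. Values are mean ± SEM of three separate experiments.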

[5] = organism: Cavia porcellus; assay: Evaluated for contractile activities of guinea pig ileum for agonistic activity; assay type: functional; procedure, shortened: as §1

Structure (SMILES)	Ki [1]	EC50 [2] [nM]	Ki [3] [nM]	EC50 [5] [nM]	EC50 [4] [nM]
CCCC[C@H](NC(=O)[C@H](Cc1c[nH]c2ccccc12)NC(=O)[C@H]1CCCCNC(=O)C[C@H](NC(=O)OC(C)(C)C)C(=O)N[C@@H](Cc2ccc(OS(=O)(=O)O)cc2)C(=O)N[C@@H](CCCC)C(=O)N1)C(=O)N[C@@H](CC(=O)O)C(N)=O	> 0.00001 M	> 1000	> 10000	> 10000	> 10000
CCCC[C@H](NC(=O)[C@H](Cc1c[nH]c2ccccc12)NC(=O)[C@@H](CCCCN)NC(=O)[C@H](CCCC)NC(=O)[C@H](Cc1ccc(OS(=O)(=O)O)cc1)NC(=O)[C@H](CC(=O)O)NC(=O)OC(C)(C)C)C(=O)N[C@@H](CC(=O)O)C(=O)N[C@@H](Cc1ccccc1)C(N)=O	300 nM	40	340	> 10000	15000
CSCC[C@H](NC(=O)[C@H](Cc1ccc(OS(=O)(=O)O)cc1)NC(=O)[C@@H](N)CC(=O)O)C(=O)NCC(=O)N[C@@H](Cc1c[nH]c2ccccc12)C(=O)N[C@@H](CCSC)C(=O)N[C@@H](CC(=O)O)C(=O)N[C@@H](Cc1ccccc1)C(N)=O [SINCALIDE]	0.491 nM	1	–	2	–

Further lines, with some results ahead:

Ki [1]	EC50 [2] [nM]	Ki [3] [nM]	EC50 [5] [nM]	Structure (SMILES)	EC50 [4] [nM]
> 10000 nM	> 100000	> 10000	> 10000	CCCC[C@H](NC(=O)[C@H](Cc1c[nH]c2ccccc12)NC(=O)[C@@H](CCCCN)NC(=O)[C@H](CCCC)NC(=O)[C@H](Cc1ccc(OS(=O)(=O)O)cc1)NC(=O)[C@H](CC(=O)O)NC(=O)OC(C)(C)C)C(=O)N[C@@H](CC(=O)O)C(N)=O	> 10000
0.191 nM	2.8	–	3.2	CCCC[C@H](NC(=O)[C@H](Cc1ccc(OS(=O)(=O)O)cc1)NC(=O)OC(C)(C)C)C(=O)NCC(=O)N[C@@H](Cc1c[nH]c2ccccc12)C(=O)N[C@@H](CCCC)C(=O)N[C@@H](CC(=O)O)C(=O)N[C@@H](Cc1ccccc1)C(N)=O (Boc-[sY][Nle]GW[Nle]DF-NH2)	–
